# In ChEMBL document CHEMBL2069299, “Biologically active ester derivatives as potent inhibitors of the soluble epoxide hydrolase” (Bioorg Med Chem Lett, 2012):
# Experiments:
# [1] = Solubility in water using 0.1 M pH 7.4 phosphate buffer by LC-MS/MS method; type: physicochemical
# Method in brief: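 Excess solid suspended in 0.1 M sodium phosphate buffer, pH 7.4; equilibrated by 1 h sonication then 24 h shaking; centrifuged. Supernatant analysed by LC-MS/MS, with amount calculated from a regression curve built for each compound from five standard solutions.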
# [2] = Stability in human liver microsomes aunder NADPH generating system at 37 degC for 60 mins by LC-MS/MS method; type: ADME, Microsome; conditions: read-out: Stability
# Method in brief: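 Test compound incubated with 0.125 mg human liver microsomal protein plus NADPH-generating system, shaken 37°C for 60 min. Remaining parent quantified by LC-MS/MS and expressed as percent; acid metabolites also monitored. Mean of triplicate independent analyses.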
# [3] = molecular target: T1, Bifunctional epoxide hydrolase 2 (Homo sapiens, UniProt P34913); assay: Inhibition of human soluble epoxide hydrolase pre-incubated for 5 mins at 30 degC before CMNPC fluorescent substrate addition by fluorimetric assay
# T1 sequence (P34913 whole entry): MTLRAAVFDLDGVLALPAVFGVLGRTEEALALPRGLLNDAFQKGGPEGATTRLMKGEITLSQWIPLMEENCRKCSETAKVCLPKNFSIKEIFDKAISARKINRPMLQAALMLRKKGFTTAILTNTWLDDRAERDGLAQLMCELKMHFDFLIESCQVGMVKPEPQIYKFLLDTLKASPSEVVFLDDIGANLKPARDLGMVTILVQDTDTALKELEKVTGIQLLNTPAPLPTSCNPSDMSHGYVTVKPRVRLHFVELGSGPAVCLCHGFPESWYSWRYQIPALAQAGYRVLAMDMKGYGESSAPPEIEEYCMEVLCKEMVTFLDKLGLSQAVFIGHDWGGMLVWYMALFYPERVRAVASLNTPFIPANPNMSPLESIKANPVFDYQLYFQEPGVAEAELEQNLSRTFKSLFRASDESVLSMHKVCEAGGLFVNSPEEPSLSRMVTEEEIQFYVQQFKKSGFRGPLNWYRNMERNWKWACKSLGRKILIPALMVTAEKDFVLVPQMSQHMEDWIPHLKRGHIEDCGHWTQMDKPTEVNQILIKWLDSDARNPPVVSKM
# Method in brief: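 Recombinant-free detail not given; human sEH at 0.96 nM preincubated with inhibitor 5 min at 30°C in 25 mM Bis-Tris/HCl, pH 7.0, then fluorescent substrate added at 5 μM. Fluorescence read-out; IC50 reported as mean of three separate measurements, assay standard error stated as 10–20%.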
Structure (SMILES),solubility [1] [µg/mL],remaining at 1 h [2] [%],IC50 [3] [nM]
CCOCCOCC(OC(=O)CCCNC(=O)NC12CC3CC(CC(C3)C1)C2)c1ccccc1 (stereo not given),89,14,4
CCCCC(C)OC(=O)CCCNC(=O)NC12CC3CC(CC(C3)C1)C2 (stereo not given),,,4
CCCCC(CC)OC(=O)CCCNC(=O)NC12CC3CC(CC(C3)C1)C2 (stereo not given),3,4,4
CCCCC(C#N)OC(=O)CCCNC(=O)NC12CC3CC(CC(C3)C1)C2 (stereo not given),,,12
CCOCCOCCOC(=O)CCCNC(=O)NC12CC3CC(CC(C3)C1)C2,878,10,67
O=C(NC1CCCC(C(=O)O)C1)NC12CC3CC(CC(C3)C1)C2 (stereo not given),,95,1160
CCCCCOC(=O)C1CCCC(NC(=O)NC23CC4CC(CC(C4)C2)C3)C1 (stereo not given),,,2
CCCCC(CC)OC(=O)C1CCCC(NC(=O)NC23CC4CC(CC(C4)C2)C3)C1 (stereo not given),1,10,3
CCOCCOCC(OC(=O)C1CCCC(NC(=O)NC23CC4CC(CC(C4)C2)C3)C1)c1ccccc1 (stereo not given),41,32,9
CCCCCOC(=O)CCCNC(=O)NC12CC3CC(CC(C3)C1)C2,2,< 1,10
O=C(O)CCCNC(=O)NC12CC3CC(CC(C3)C1)C2,,97,684
